ChEMBL document CHEMBL1158185, “Synthesis and potent antileukemic activities of 10-benzyl-9(10H)-acridinones” (Bioorg Med Chem, 2008)

How the values were obtained:
CCRF-CEM [1] = experiment: Antiproliferative activity against human CCRF-CEM cells after 48 hrs by MTT assay; assay type: functional, cell-based
Outline: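 CCRF-CEM cells in RPMI 1640 with 10% FBS, penicillin/streptomycin, 37 °C, 5% CO2, seeded at 2 × 10⁵ cells/mL. Compounds added at various concentrations, each in quintuplicate, for 48 h. Growth read by MTT. IC50 taken as the concentration giving 50% growth inhibition.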

CCRF-CEM [2] = experiment: Induction of apoptosis in human CCRF-CEM cells assessed as accumulation at sub-G0 phase after 24 hrs by flow cytometry; assay type: functional, cell-based
Outline: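 CCRF-CEM cells exposed to compound at 0.5, 1.0 or 2.5 μM for 24 h at 37 °C, alongside untreated controls. Cells washed twice in PBS, fixed in ice-cold 70% ethanol at 4 °C for 1–2 h, then stained with propidium iodide. Sub-diploid (sub-G0) DNA peak measured by flow cytometry, 488 nm argon laser.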

CCRF-CEM [3] = experiment: Induction of late stage apoptosis in human CCRF-CEM cells at 1 uM after 48 hrs by annexin V-FITC/propidium iodide staining relative to control; assay type: functional
Outline: (§1)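 CCRF-CEM cells treated with compound at 1.0, 2.5 or 5 μM for 48 h, alongside untreated controls. Stained with annexin V-FITC/PI kit and analysed by flow cytometry, 488 nm laser. Early apoptosis counted as annexin V+/PI−; late apoptosis or necrosis as double positive.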

CCRF-CEM [4] = experiment: Induction of early stage apoptosis in human CCRF-CEM cells at 1 uM after 48 hrs by annexin V-FITC/propidium iodide staining relative to control; assay type: functional; outline: as §1
HL-60 = experiment: Antiproliferative activity against human HL-60 cells by MTT assay; assay type: functional, cell-based
Outline: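 HL60 cells in RPMI 1640 with 10% FBS, penicillin/streptomycin, 37 °C, 5% CO2, seeded at 2 × 10⁵ cells/mL. Compound added at various concentrations in quintuplicate, then incubated. Viability read by MTT. IC50 is the concentration giving 50% growth inhibition.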

CCRF-CEM [5] = experiment: Induction of late stage apoptosis in human CCRF-CEM cells at 5 uM after 48 hrs by annexin V-FITC/propidium iodide staining relative to control; assay type: functional; outline: as §1
CCRF-CEM [6] = experiment: Induction of early stage apoptosis in human CCRF-CEM cells at 2.5 uM after 48 hrs by annexin V-FITC/propidium iodide staining relative to control; assay type: functional; outline: as §1
CCRF-CEM [7] = experiment: Induction of late stage apoptosis in human CCRF-CEM cells at 2.5 uM after 48 hrs by annexin V-FITC/propidium iodide staining relative to control; assay type: functional; outline: as §1
K562 = experiment: Antiproliferative activity against human K-562 cells by MTT assay; assay type: functional, cell-based
Outline: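 K562 cells seeded at 2 × 10⁵ cells/mL. Compound added at various concentrations in quintuplicate, then incubated. Viability read by MTT. IC50 is the concentration inhibiting growth by 50%.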

CCRF-CEM [8] = experiment: Induction of early stage apoptosis in human CCRF-CEM cells at 5 uM after 48 hrs by annexin V-FITC/propidium iodide staining relative to control; assay type: functional; outline: as §1

SMILES	IC50 (CCRF-CEM [1])	also measured
O=c1c2ccccc2[nH]c2ccccc12 [ACRIDONE]	> 100 µM	
Cc1cccc(Cn2c3ccccc3c(=O)c3ccccc32)c1	8.8 µM	
COc1cc(CN2CCC(=O)CC2)cc(OC)c1OC	> 100 µM	
CCCOc1cc(Cn2c3ccccc3c(=O)c3ccccc32)cc(OCCC)c1	39.1 µM	
O=c1c2ccccc2n(Cc2ccccc2)c2ccccc12	52 µM	
COc1ccc(Cn2c3ccccc3c(=O)c3ccccc32)cc1	> 100 µM	
COc1cc(Cn2c3ccccc3c(=O)c3ccccc32)cc(OC)c1OC	1.5 µM	
O=c1c2ccccc2n(Cc2cc(OCc3ccccc3)cc(OCc3ccccc3)c2)c2ccccc12	> 100 µM	
O=c1c2ccccc2n(Cc2cccc(F)c2)c2ccccc12	62 µM	
COc1cc(Cn2c3ccccc3c(=O)c3ccccc32)cc(OC)c1	0.7 µM	Activity (CCRF-CEM [2]): Dose-dependent effect; Activity (CCRF-CEM [3]): 10%; Activity (CCRF-CEM [4]): 9.5%; IC50 (HL-60): 0.6 µM; Activity (CCRF-CEM [5]): 41.6%; Activity (CCRF-CEM [6]): 27.4%; Activity (CCRF-CEM [7]): 33.6%; IC50 (K562): 11.4 µM; Activity (CCRF-CEM [8]): 21.7%
CCCCOc1cc(Cn2c3ccccc3c(=O)c3ccccc32)cc(OCCCC)c1	> 100 µM	
COc1cccc(Cn2c3ccccc3c(=O)c3ccccc32)c1	> 100 µM	
CCOc1cc(Cn2c3ccccc3c(=O)c3ccccc32)cc(OCC)c1	6.7 µM	
O=c1c2ccccc2n(Cc2cccc(C(F)(F)F)c2)c2ccccc12	36 µM	
